M4 PAM: positive allosteric modulators of human muscarinic M4 receptor | P08173 | CHO-K1 hM4/Gqi5, Fluo-8 calcium fluorescence, ACh EC20; 0% = ACh EC20, 100% = maximal ACh | activation, % at 3 µM | actives 0.4% (n = 360,000) | AID 624126;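 active = activation above its plate's cutoff, the mean activation of sample wells plus 3 SD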
Target sequence (P08173 whole entry, looked up): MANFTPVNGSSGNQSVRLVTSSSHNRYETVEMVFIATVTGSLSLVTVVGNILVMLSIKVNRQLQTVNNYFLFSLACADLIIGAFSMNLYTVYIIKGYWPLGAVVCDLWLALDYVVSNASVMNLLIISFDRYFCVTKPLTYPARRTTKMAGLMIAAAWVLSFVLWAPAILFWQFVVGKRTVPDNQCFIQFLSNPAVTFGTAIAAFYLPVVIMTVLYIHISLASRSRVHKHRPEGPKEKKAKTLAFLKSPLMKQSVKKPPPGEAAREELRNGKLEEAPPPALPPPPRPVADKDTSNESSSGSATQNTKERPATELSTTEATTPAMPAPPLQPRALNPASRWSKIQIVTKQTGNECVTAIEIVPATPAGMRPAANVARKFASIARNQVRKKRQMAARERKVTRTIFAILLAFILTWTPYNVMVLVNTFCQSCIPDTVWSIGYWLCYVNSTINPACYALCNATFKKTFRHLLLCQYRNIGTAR
TAAR1 agonist: agonists of human TAAR1; CHO RD-HGA16 TAAR1, Fluo-8 calcium fluorescence; vehicle wells 0%, saturating PEA agonist 100%; activation, % at 3 µM; actives 0.99% (n = 360,000); AID 624467; Q96RJ0;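 active = activation above the mean activation of all test compounds in the run plus 3 SD, cut at about 38% in these data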
Target sequence (Q96RJ0 whole entry, looked up): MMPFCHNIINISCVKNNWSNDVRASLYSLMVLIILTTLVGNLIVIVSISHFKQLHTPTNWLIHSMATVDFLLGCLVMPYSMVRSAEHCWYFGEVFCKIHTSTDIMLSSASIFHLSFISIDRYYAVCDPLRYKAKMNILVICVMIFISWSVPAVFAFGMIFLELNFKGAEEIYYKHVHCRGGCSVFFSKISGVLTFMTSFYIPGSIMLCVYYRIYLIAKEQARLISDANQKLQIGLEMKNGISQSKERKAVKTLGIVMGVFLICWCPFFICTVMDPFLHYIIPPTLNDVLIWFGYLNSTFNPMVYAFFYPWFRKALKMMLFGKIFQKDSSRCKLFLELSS
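Benchmarks: low control DMSO, high control PEA (EC100); System: CHO RD-HGA16 cells carrying human TAAR1 plus Gα16; Detection: Fluo-8 fluorescence, 5 s baseline then 140 s kinetic read; Schedule: 17-24 h plating, Fluo-8 75 min 37 °C, 30 min RT; Read-out basis: % activation from peak over basal fluorescence ratio, DMSO-to-PEA scaled.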
CHRM4 agonist: agonists of human muscarinic M4 receptor (CHRM4); P08173; CHO-K1 hM4/Gqi5, Fluo-8 calcium fluorescence; vehicle 0%, full acetylcholine response 100%; activation, % at 3 µM; actives 0.14% (n = 360,000);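 active = activation above the run mean over all test wells plus 3 SD, cut at about 32% in these data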;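 also: peak over basal fluorescence ratio per well then scaled between controls; 0% = DMSO wells and 100% = acetylcholine at EC100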
M4 antag: CHRM4 antagonism in calcium assay; CHO-hM4 cells, ACh EC80, Fluo-8 calcium fluorescence; inhibition, % at 3 µM; actives 0.73% (n = 360,000); P08173;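 active = inhibition above its plate's cutoff, the mean inhibition of sample wells plus 3 SD, cut at about 27% in these data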;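 also: 0% = acetylcholine EC80 with DMSO and 100% = DMSO without agonist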
TAAR1 antagonist: antagonists of human TAAR1 | Q96RJ0 | CHO RD-HGA16 TAAR1, Fluo-8 calcium fluorescence, antagonist | inhibition, % at 3 µM | actives 1.5% (n = 360,000) | AID 624466;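 active = inhibition above a per-plate cutoff, the mean inhibition of test compounds on that plate plus 3 SD, cut at about 49% in these data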;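 also: 0% = DMSO plus EC80 beta-PEA response and 100% = DMSO alone without agonist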
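Test system: CHO RD-HGA16 cells bearing hTAAR1 | Reagent: β-PEA, EC80 | Compound dosing: 3 µM, single point | Schedule: Dye loading 75 min at 37 °C, then 30 min room temperature | Signal: Calcium fluorescence with Fluo-8 | Evaluation: Percent inhibition of PEA-evoked calcium signal, max/basal emission ratio | Control set: DMSO-only wells and EC80 β-PEA-stimulated wells | Repeats: Singlicate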
nonsel antag count: nonselective antagonism, TAAR1 counter-screen | counterscreen cell line, calcium fluorescence, antagonist mode | shares compounds with TAAR1 antagonist | inhibition, % at 3 µM | AID 651780 | actives 77% (n = 2,400); in the data active = inhibition above about 22%;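 also: CHO-Ga16 host cells stimulated with ATP at an EC80 level; 0% = agonist EC80 plus vehicle and 100% = vehicle without agonist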
TAAR1 ant conf: confirmation of human TAAR1 antagonists; shares compounds with TAAR1 antagonist; TAAR1-expressing cells, fluorescence antagonist read-out; inhibition, % at 3 µM; actives 40% (n = 2,400); in the data active = inhibition above about 49%;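 also: CHO-Ga16 host cells challenged with agonist PEA near its EC80; 0% = agonist at EC80 plus vehicle and 100% = vehicle with no agonist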
Ga16 ag counter: nonselective Ga16 agonist in TAAR1 antagonist counter-screen; shares compounds with TAAR1 antagonist; Ga16-expressing cells, calcium fluorescence, agonist counterscreen; activation, % at 3 µM; actives 18% (n = 2,400); AID 651953; in the data active = activation above about 12%;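 also: 0% = vehicle wells and 100% = saturating stimulus response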
TAAR1 ag count: counter-screen for human TAAR1 antagonists: TAAR1 agonists; shares compounds with TAAR1 antagonist; hTAAR1 cell line, fluorescence activation, agonist mode; activation, % at 3 µM; actives 2% (n = 2,400); in the data active = activation above about 37%;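 also: CHO cells stably expressing TAAR1 with calcium dye readout; 0% = DMSO vehicle and 100% = full agonist response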
* = called active by the depositor; · = no result given. Rows were chosen to be rich in hits. Some 3% of all compounds tested hit in one or more screens of this group.

SMILES | M4 PAM | TAAR1 agonist | CHRM4 agonist | M4 antag | TAAR1 antagonist | nonsel antag count | TAAR1 ant conf | Ga16 ag counter | TAAR1 ag count
NC(=O)c1ccsc1NC(=O)COC(=O)/C=C/c1ccccc1 | -15.8 | 17.6 | 26.8 | 21.6 | 79.0* | 40.6* | 74.2* | 17.1* | 35.6
O=C(N[C@H](C(=O)N1CCC[C@H]1C(=O)NCCc1ccccc1Cl)c1ccccc1)c1ccc(Cl)cc1Cl | · | 29.5 | · | · | 35.6 | · | · | · | ·
O=C1/C(=C/Nc2cccc([N+](=O)[O-])c2)CCc2ccccc21 | -14.3 | -0.3 | 4.0 | -4.2 | 51.4* | 12.5 | 24.2 | 0.6 | -5.1
O=C(CC1CC1)Nc1ccc2c(c1)[C@@H]1C[C@H](CC(=O)NC3CCCC3)O[C@@H](CO)[C@@H]1O2 | 8.3 | -1.4 | 0.1 | -21.0 | 85.9* | -6.3 | 4.9 | 0.8 | 4.9
CCOC(=O)/C(=C\Nc1cccc(OCc2ccccc2)c1)NC(=O)c1ccccc1 | · | 2.0 | · | · | 23.2 | · | · | · | ·
CCc1nc2ccc(C(=O)NCc3ccc4c(c3)OCO4)cn2c1N(C)CCC(C)C | -12.3 | 4.8 | 0.7 | 7.4 | 67.3* | 7.4 | 27.1 | 4.8 | 7.1
Fc1ccccc1COc1cccc(/C=N/n2cnnc2)c1 | -0.2 | 6.0 | 0.5 | 10.0 | 15.2 | · | · | · | ·
COC(=O)[C@]12C[C@H](CC(=O)N3CCOCC3)C(=O)N(CCC3=CCCCC3)C1=C[C@H](COCc1ccccc1)O[C@@H]2C | · | 3.3 | · | · | -38.1 | · | · | · | ·
COC(=O)[C@]12C[C@H](CC(=O)NCc3cccc4ccccc34)C(=O)N(CCC3=CCCCC3)C1=C[C@H](C(C)(C)C)O[C@@H]2C | · | -0.5 | · | · | -8.1 | · | · | · | ·
CNC(=O)C(C)c1ncc(C(F)(F)F)cc1Cl (stereo unspecified) | 12.4 | -2.6 | 1.5 | 0.4 | 98.2* | 2.4 | -5.2 | -0.7 | -1.8
Cc1ccc(-n2c(C)cc(/C=N/Nc3ccc([N+](=O)[O-])cn3)c2C)cc1 | 8.3 | · | -0.4 | -8.1 | · | 3.6 | · | 0.0 | ·
C[C@H](CO)N1C[C@H](C)[C@@H](CN(C)C(=O)Nc2ccccc2)OCc2cn(nn2)CCCC1=O | · | 0.6 | · | · | 12.2 | · | · | · | ·
CCOc1ccc2ncc(S(=O)(=O)c3ccc(C)cc3)c(N3CCC4(CC3)OCCO4)c2c1 | -13.2 | 7.6 | 8.2 | 2.9 | 63.2* | 20.3 | 45.5 | 4.1 | 0.4
CCOC(=O)C1=C[C@@H](CC)N(S(=O)(=O)c2ccc([N+](=O)[O-])cc2)[C@H]1c1ccccc1 | -12.8 | -0.1 | 10.0 | 4.1 | 72.1* | 30.2* | 37.9 | 2.0 | 4.1
C[C@H]1NS(=O)(=O)c2cccc(Cl)c2O[C@@H]1c1ccccc1 | · | 1.4 | · | · | 15.0 | · | · | · | ·
CCC(=O)N(CCCN(C)C)c1nc(-c2cc(OC)ccc2OC)cs1 | 4.5 | 3.6 | 0.9 | -0.5 | -2.1 | · | · | · | ·
COc1cc(Nc2ccccn2)cc(C(=O)Nc2cccc(C(F)(F)F)c2)c1 | -11.4 | 6.9 | 19.0 | 1.6 | 53.7* | 34.5* | 45.8 | 6.8 | 2.4
CCc1ccccc1S(=O)(=O)Cc1ccc(C(=O)N2CCN(c3ccccn3)CC2)o1 | -3.1 | 9.3 | 15.2 | 3.6 | 51.2* | 25.1* | 31.8 | 5.2 | 5.7
O=C(COc1ccccc1Cl)Nc1ccc(N2CCN(C(=O)c3ccccc3)CC2)cc1 | 0.2 | 13.5 | 1.3 | 2.1 | 68.9* | 45.6* | 54.1* | 15.1* | 19.6
O=C(NCc1ccccn1)c1ccc(-c2ccccc2)cc1 | 1.3 | 1.6 | 2.3 | -5.9 | 4.8 | · | · | · | ·
C/C(=N\Nc1ccc([N+](=O)[O-])cc1)c1cccc(N)c1 | -7.5 | 17.7 | 8.5 | 10.3 | 16.9 | · | · | · | ·
Cc1ccc(CN(c2ccc(C(=O)NCc3cccnc3)cc2)S(C)(=O)=O)cc1 | 2.8 | 11.8 | 5.0 | 2.6 | 9.0 | · | · | · | ·
O=C(CSc1ccc(Cl)cc1)Nc1ccc(N2CCN(C(=O)c3ccco3)CC2)cc1 | 1.9 | 19.3 | 7.4 | -0.1 | 51.5* | 35.0* | 37.4 | 13.2* | 14.4
O=C1/C(=C\c2ccc([N+](=O)[O-])cc2)CCc2ccccc21 | -2.1 | 0.4 | 0.0 | -5.2 | -28.8 | · | · | · | ·
CCCCn1c(=O)n(CC(=O)NCc2ccc(C)cc2)c(=O)c2c1nc(CO)n2CCC | -11.6 | 10.8 | 11.5 | -6.0 | 50.3* | 21.9* | 39.3 | 5.8 | 4.1
SMILES | M4 PAM | TAAR1 agonist | CHRM4 agonist | M4 antag | TAAR1 antagonist | nonsel antag count | TAAR1 ant conf | Ga16 ag counter | TAAR1 ag count
CCOC(=O)C1=CCN(S(=O)(=O)c2ccc(Cl)cc2)C1c1ccc(Br)cc1 (stereo unspecified) | · | 0.4 | · | · | 4.9 | · | · | · | ·
COc1cccc(CC(=O)Nc2nc(-c3cc(OC)ccc3OC)cs2)c1 | -8.9 | 0.6 | -0.4 | 2.5 | 12.7 | · | · | · | ·
O=c1[nH]c2cc3c(cc2cc1CN(CCc1ccccc1)Cc1nnnn1CC1CCCO1)OCO3 (stereo unspecified) | -5.5 | 7.0 | 1.2 | -4.9 | 6.9 | · | · | · | ·
COc1cccc(N2CCN(C(=O)C3CCCN(c4ncnc5c4nc4n5CCCCC4)C3)CC2)c1 (stereo unspecified) | -8.0 | 21.6 | 15.8 | 11.1 | 54.6* | 34.3* | 48.6* | 12.3* | 17.1
O=C(Cc1ccc(F)cc1)Nc1nc(-c2ccc(F)cc2)cs1 | -17.6 | 3.6 | 21.3 | -7.1 | 82.3* | 46.5* | 57.0* | 6.8 | -0.6
O=C1CCC(N2C(=O)c3ccccc3C2=O)C(=O)N1 (stereo unspecified) | 4.2 | 1.9 | 0.8 | -7.2 | -8.3 | · | · | · | ·
O=C(CCN1C(=O)CC1c1ccco1)N1CCOCC1 (stereo unspecified) | 7.4 | · | 1.2 | -1.9 | · | · | · | · | ·
Cc1onc(-c2c(Cl)cccc2Cl)c1C(=O)c1c[nH]c(C(=O)NCC2CCCO2)c1 (stereo unspecified) | -3.5 | 26.4 | 16.8 | 6.3 | 62.1* | 32.1* | 45.5 | 10.9 | 13.2
O=C(Nc1ccc(S(=O)(=O)N2CCc3ccccc3C2)cc1)C1CCCO1 (stereo unspecified) | 0.8 | 8.5 | 8.3 | -0.2 | 0.2 | · | · | · | ·
O=C(Cc1cccs1)Nc1nc(-c2ccc(F)c(F)c2)cs1 | -14.2 | 7.2 | 18.2 | 3.8 | 72.4* | 39.2* | 55.5* | 6.5 | 3.1
